The values that follow come from ChEMBL document CHEMBL1157932, “Prenylated pterocarpans as bacterial neuraminidase inhibitors” (Bioorg Med Chem, 2010).

By inhibition is commonly meant how much of the control response was suppressed. Broadly, the IC50 is the midpoint of a concentration-inhibition curve. In general, Ki refers to a dissociation constant, usually derived from enzyme kinetics or from competition with a known ligand.

The source made the active and inactive calls. No cut-off for these calls is given here.

In experiment [1] the target is T1, Sialidase (Clostridium perfringens) (UniProt P10481).
T1 sequence (whole entry): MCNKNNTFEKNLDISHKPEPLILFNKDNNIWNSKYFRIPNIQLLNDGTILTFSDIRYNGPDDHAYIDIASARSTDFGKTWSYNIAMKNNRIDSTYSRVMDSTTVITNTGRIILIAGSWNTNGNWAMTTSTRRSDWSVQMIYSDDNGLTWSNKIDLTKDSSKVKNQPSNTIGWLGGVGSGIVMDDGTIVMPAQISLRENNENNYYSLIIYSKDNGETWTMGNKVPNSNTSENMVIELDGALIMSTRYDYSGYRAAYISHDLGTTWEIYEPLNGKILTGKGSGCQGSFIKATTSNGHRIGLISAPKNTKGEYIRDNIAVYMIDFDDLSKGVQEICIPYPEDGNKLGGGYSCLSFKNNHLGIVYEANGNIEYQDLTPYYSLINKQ
Put plainly: Reversible inhibition of Clostridium perfringens neuraminidase at 0.1 times IC50 pre-incubated for 15 mins by spectrofluorimetry. A digest of the protocol:
(§1)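 Reversibility by jump dilution: enzyme pre-incubated 15 min with compound at 100-fold assay enzyme level (0.125 U/mL), then diluted 1/100 into acetate buffer with substrate. Progress curves of fluorescence over 30 min compared with enzyme pre-incubated and diluted without compound.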

The target of experiment [2] is T1, Sialidase (Clostridium perfringens). Description: Competitive inhibition of Clostridium perfringens neuraminidase by Dixon plot analysis. A digest of the protocol: (§2)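 Dixon plots of 1/v against [I] at each substrate concentration, rates from unquenched fluorometric 4-MU-NANA hydrolysis (ex 360/em 440 nm); Ki read from the x-axis value where lines intersect.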

Experiment [3] has the same target. Put plainly: (§3) Inhibition of Clostridium perfringens neuraminidase assessed as inhibition of 4-MU-NANA hydrolysis after 10 mins by spectrofluorimetry. A digest of the protocol: (§4)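 Enzyme at 0.05 U/mL in 0.04 M sodium acetate pH 5.0 with compound (DMSO stock diluted in buffer) and 4-MU-NANA (1 mM stock); 10 min at 37 °C. Stopped with 0.1 M glycine–NaOH pH 10.4; 4-methylumbelliferone read at ex 360/em 440 nm. IC50 from regression, mean ± SD of three replicates.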

Experiment [4] deals with T2, Sialidase (Clostridium perfringens, UniProt P10481).
T2 sequence (P10481 whole entry): T1 sequence (whole entry)
Described as §3. A digest of the protocol:
as §4

Experiment [5] concerns the target Sialidase (Vibrio cholerae serotype O1 (strain ATCC 39315 / El Tor Inaba N16961), UniProt P0C6E9). Description: (§5) Inhibition of Vibrio cholerae neuraminidase assessed as inhibition of 4-MU-NANA hydrolysis after 30 mins by spectrofluorimetry. A digest of the protocol: (§6)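 V. cholerae enzyme (8.3 U) with compound in 50 mM MES, 6 mM CaCl2, pH 5.6, pre-incubated 30 min at 37 °C with shaking. 4-MU-NANA added at 25 µM final, 30 min at 37 °C, then quenched with 0.25 M glycine pH 10.0. Read at ex 360/em 440 nm, blank-corrected, expressed as % of no-inhibitor control, at least triplicate.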

For experiment [6], the target named is Sialidase (Vibrio cholerae serotype O1 (strain ATCC 39315 / El Tor Inaba N16961)) (UniProt P0C6E9). The experiment is described as §5. In short, it runs like this:
as §6

Experiment [7] addresses T1, Sialidase (Clostridium perfringens). Put plainly: Inhibition of Clostridium perfringens neuraminidase at 10 times IC50 by spectrofluorimetry. In short, it runs like this:
as §1

Experiment [8] concerns the target T2, Sialidase. Description: Competitive inhibition of Clostridium perfringens neuraminidase. In short, it runs like this: (§7)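 Kinetics run in acetate-buffer 4-MU-NANA fluorometric assay without stop solution, product read immediately at ex 360/em 440 nm across substrate and inhibitor concentrations. Mode assigned from Lineweaver–Burk and Dixon plots; Ki from x-axis intersection of lines.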

The target of experiment [9] is T1, Sialidase (Clostridium perfringens). Description: Reversible inhibition of Clostridium perfringens neuraminidase at 10 times IC50 pre-incubated for 15 mins by spectrofluorimetry. In short, it runs like this: as §1
The target is the same in experiment [10]. Description: Competitive inhibition of Clostridium perfringens neuraminidase by Lineweaver-Burke plot analysis.
Experiment [11] has the same target. Put plainly: Inhibition of Clostridium perfringens neuraminidase at 0.1 times IC50 by spectrofluorimetry. In short, it runs like this:
as §1

Experiment [12] shares this target. Description: Noncompetitive inhibition of Clostridium perfringens neuraminidase by Lineweaver-Burke plot analysis.
Experiment [13] deals with T2, Sialidase. Description: Noncompetitive inhibition of Clostridium perfringens neuraminidase. In short, it runs like this:
as §7

Experiment [14] concerns the target T1, Sialidase (Clostridium perfringens). Description: Noncompetitive inhibition of Clostridium perfringens neuraminidase by Dixon plot analysis. A digest of the protocol:
as §2

Experiment [15] shares this target. Particulars: 20 ug/mL.
Experiment [16] concerns the target Sialidase (Vibrio cholerae serotype O1 (strain ATCC 39315 / El Tor Inaba N16961)) (UniProt P0C6E9). Put plainly: Inhibition of Vibrio cholerae neuraminidase assessed as inhibition of 4-MU-NANA hydrolysis at 30 ug/mL after 10 mins by spectrofluorimetry.

Sequence of Sialidase (Vibrio cholerae serotype O1 (strain ATCC 39315 / El Tor Inaba N16961)) (P0C6E9 whole entry, one chain of several): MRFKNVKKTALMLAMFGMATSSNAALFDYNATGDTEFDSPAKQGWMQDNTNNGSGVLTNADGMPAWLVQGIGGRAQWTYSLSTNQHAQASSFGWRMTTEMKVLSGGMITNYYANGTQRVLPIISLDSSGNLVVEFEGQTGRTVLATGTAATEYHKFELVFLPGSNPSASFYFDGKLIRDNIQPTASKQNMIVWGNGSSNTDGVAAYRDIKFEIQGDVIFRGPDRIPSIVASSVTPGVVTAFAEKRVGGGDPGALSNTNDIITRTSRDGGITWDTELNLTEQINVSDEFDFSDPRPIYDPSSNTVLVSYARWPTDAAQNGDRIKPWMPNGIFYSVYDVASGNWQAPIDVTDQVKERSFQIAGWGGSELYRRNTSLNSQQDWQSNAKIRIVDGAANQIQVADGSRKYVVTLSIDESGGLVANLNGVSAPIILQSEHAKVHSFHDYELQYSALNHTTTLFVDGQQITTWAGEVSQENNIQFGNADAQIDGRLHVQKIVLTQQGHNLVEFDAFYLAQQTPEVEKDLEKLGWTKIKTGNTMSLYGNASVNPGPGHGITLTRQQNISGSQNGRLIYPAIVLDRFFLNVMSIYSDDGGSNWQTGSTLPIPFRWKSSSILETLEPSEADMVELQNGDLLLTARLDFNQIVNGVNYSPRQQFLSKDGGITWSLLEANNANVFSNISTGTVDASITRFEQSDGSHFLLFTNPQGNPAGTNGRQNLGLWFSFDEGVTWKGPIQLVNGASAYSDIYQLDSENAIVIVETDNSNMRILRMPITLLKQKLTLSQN
Sequence of Sialidase (Vibrio cholerae serotype O1 (strain ATCC 39315 / El Tor Inaba N16961), UniProt P0C6E9) (P0C6E9 whole entry, one chain of several): as above

`CC(C)=CCc1cc2c(cc1O)OC[C@H]1c3ccc4c(c3O[C@@H]21)CC(O)C(C)(C)O4` (stereo partly specified) [ERYSUBIN D]: the inhibition result in experiment [1], in experiment [2], in experiment [9] and in experiment [10] was “Active” in each case. Besides, the Activity result in experiment [3] and in experiment [6] was “Dose-dependent effect” each time. Further, the IC50 on Sialidase [4] and at Sialidase [5] was 26.4 µM throughout. Further, the results for the inhibition in experiment [7] and in experiment [11] were 91% and 9%, respectively. In addition, affinity at Sialidase [8] was put at a Ki of 15.2 µM.

In the case of `CC(C)=CCc1c(O)ccc2c3c(oc12)-c1cc(C=O)c(O)cc1OC3` [ERYTHRIBYSSIN O], the inhibition result in experiment [1], in [12], in experiment [9] and in experiment [14] was “Active” throughout. Also, the Activity result in experiment [3] and in [6] was “Dose-dependent effect” throughout. For the same molecule, the IC50 is 1.32 µM on Sialidase [4] and 0.35 µM at Sialidase [5]. Moreover, the inhibition constant Ki at Sialidase [13] was 1.21 µM. Moreover, the inhibition in experiment [7] worked out at 91%; in [11], 9%.

As to `CC(C)=CCc1c(O)ccc2c1O[C@H]1c3cc4c(cc3OC[C@@H]21)OC(C)(C)C(O)C4` (stereo partly specified) [ERYTHRIBYSSIN L], the inhibition result in experiment [1], in experiment [12], in [9] and in experiment [14] was “Active” each time. Further, in experiment [3], the Activity result was “Dose-dependent effect”. Moreover, the IC50 at Sialidase [4] worked out at 2.79 µM; on Sialidase [5], 27.1 µM. The molecule further showed a Ki at Sialidase [13] of 4.13 µM. The inhibition stood at 91% in experiment [7] and 9% in [11].

Consider `COc1ccc2c3c(oc2c1CC=C(C)C)-c1ccc(O)cc1OC3` [ERYVARIN D], for which the IC50 worked out at 2.09 µM on Sialidase [4] and 3.3 µM on Sialidase [5]. For the same molecule, the affinity at Sialidase [13] corresponds to a Ki of 2.55 µM. Moreover, in [6], the Activity entry is “Dose-dependent effect”.

As for `CC(C)=CCc1cc2c(cc1O)O[C@H]1c3ccc(O)cc3OC[C@@H]21` [SOPHORAPTEROCARPAN A], the inhibition entry in experiment [1], in [12], in experiment [9] and in [14] was “Active” in each case. Also, the Activity entry in experiment [3] was “Dose-dependent effect”. For the same molecule, the IC50 was 2.01 µM at Sialidase [4] and 11.6 µM at Sialidase [5]. This molecule also gave a Ki on Sialidase [13] of 1.78 µM. The inhibition worked out at 91% in experiment [7] and 9% in experiment [11].

Consider `COc1ccc2c(c1CC=C(C)C)O[C@H]1c3cc(CC=C(C)C)c(O)cc3OC[C@@]21O` [ERYSTAGALLIN A], for which the inhibition result in experiment [1], in experiment [12], in [9] and in experiment [14] was “Active” throughout. Besides, the Activity entry in experiment [3] and in [6] was “Dose-dependent effect” throughout. For the same molecule, the IC50 at Sialidase [4] came to 2.04 µM; at Sialidase [5], 27.7 µM. At Sialidase [13], this molecule displayed a Ki of 1.8 µM. Further, the inhibition in experiment [7] came to 91%; in experiment [11], 9%.

With `CC1(C)Oc2ccc3c(c2CC1O)O[C@@H]1c2ccc(O)cc2OC[C@H]31` (stereo partly specified) [ERYTHRIBYSSIN M], the inhibition entry in experiment [1] and in experiment [9] was “Active” in each case. Also, the Activity entry in experiment [3] and in experiment [6] was “Dose-dependent effect” each time. Moreover, the IC50 at Sialidase [4] was 205 µM; at Sialidase [5], 77.7 µM. The inhibition in experiment [7] turned out to be 91%; in experiment [11], 9%.

Regarding `COc1ccc2c(c1CC=C(C)C)O[C@H]1c3ccc(O)cc3OC[C@@]21O` [ERYTHRABYSSIN I], the inhibition entry in experiment [1], in experiment [12], in experiment [9] and in experiment [14] was “Active” throughout. The Activity entry in [3] and in experiment [6] was “Dose-dependent effect” each time. In addition, the IC50 on Sialidase [4] came to 2.28 µM; at Sialidase [5], 22 µM. This molecule yielded a Ki on Sialidase [13] of 0.31 µM. The inhibition in experiment [7] was 91%; in experiment [11] it was 9%.

Regarding `CC1(C)Oc2ccc3c(c2CC1O)O[C@H]1c2ccc(O)cc2OC[C@@H]31` (stereo partly specified) [ERYTHRIBYSSIN D], the inhibition result in [1] and in experiment [9] was “Active” throughout. Further, the Activity result in experiment [3] and in experiment [6] was “Dose-dependent effect” each time. The half-inhibitory concentration (IC50) on Sialidase [4] is 77.1 µM; on Sialidase [5], 46.2 µM. Also, the inhibition in experiment [7] is 91%; in [11] it was 9%.

On to `CC1(C)C=Cc2cc3c(cc2O1)OC[C@H]1c2ccc(O)cc2O[C@@H]31` [NEORAUTENOL], for which the inhibition entry in experiment [1], in [12], in experiment [9] and in [14] was “Active” throughout. Further, the Activity result in experiment [3] and in experiment [6] was “Dose-dependent effect” in each case. Further, the IC50 on Sialidase [4] is 19.8 µM; on Sialidase [5], 53.1 µM. For the same molecule, on Sialidase [13], the affinity corresponds to a Ki of 21.7 µM. Besides, the inhibition in experiment [7] came out at 91%; in [11] it was 9%.

Regarding `O=c1c(O)c(-c2ccc(O)c(O)c2)oc2cc(O)cc(O)c12` [QUERCETIN], the inhibition in [15] was 48.9%; in [16], 29.3%. Also, the Activity entry in [3] is “Dose-dependent effect”. Besides, the IC50 on Sialidase [4] is 25.3 µM.

As to `CC1(C)C=Cc2c(ccc3c2O[C@H]2c4ccc(O)cc4OC[C@@H]32)O1` [PHASEOLIN], the figures for the IC50 at Sialidase [4] and on Sialidase [5] were 33.6 µM and 31.4 µM, respectively. Moreover, in [6], the Activity entry was “Dose-dependent effect”. This molecule gave a Ki at Sialidase [8] of 4.84 µM.

On to `CC1(C)C=Cc2cc3c(cc2O1)O[C@H]1c2ccc(O)cc2OC[C@@H]31` [ISONEORAUTENOL], for which the inhibition result in [1], in [12], in [9] and in experiment [14] was “Active” in each case. In addition, the Activity result in experiment [3] and in experiment [6] was “Dose-dependent effect” throughout. Moreover, the IC50 at Sialidase [4] turned out to be 14.1 µM; at Sialidase [5], 64.8 µM. At Sialidase [13], this molecule came in with a Ki of 11 µM. For the same molecule, the figures for the inhibition in experiment [7] and in experiment [11] were 91% and 9%, respectively.

With `Oc1ccc2c(c1)O[C@H]1c3ccc(O)cc3OC[C@@H]21`, the inhibition result in experiment [1], in experiment [12], in experiment [9] and in [14] was “Active” in each case. For the same molecule, the Activity entry in experiment [3] and in experiment [6] was “Dose-dependent effect” in each case. The IC50 at Sialidase [4] stood at 6.39 µM; at Sialidase [5] it was 29.5 µM. The affinity at Sialidase [13] corresponds to a Ki of 3.83 µM. For the same molecule, the inhibition was 91% in experiment [7] and 9% in experiment [11].

`CC(C)=CCc1cc2c(cc1O)OC[C@@]1(O)c3ccc4c(c3O[C@@H]21)C=CC(C)(C)O4` [ERYSUBIN E]: the inhibition entry in experiment [1], in experiment [12], in [9] and in experiment [14] was “Active” throughout. For the same molecule, the Activity entry in [3] and in experiment [6] was “Dose-dependent effect” in each case. The values for the IC50 at Sialidase [4] and on Sialidase [5] were 1.3 µM and 19.5 µM, respectively. For the same molecule, on Sialidase [13], the Ki came out at 0.24 µM. Also, the inhibition was found to be 91% in [7] and 9% in [11].
